{
  "source": "ChEMBL document CHEMBL3600340",
  "about": "“Design and synthesis of new barbituric- and thiobarbituric acid derivatives as potent urease inhibitors: Structure activity relationship and molecular modeling studies” (Bioorg Med Chem, 2015)",
  "target": "Urease (Canavalia ensiformis, UniProt P07374)",
  "sequence (P07374 whole entry)": "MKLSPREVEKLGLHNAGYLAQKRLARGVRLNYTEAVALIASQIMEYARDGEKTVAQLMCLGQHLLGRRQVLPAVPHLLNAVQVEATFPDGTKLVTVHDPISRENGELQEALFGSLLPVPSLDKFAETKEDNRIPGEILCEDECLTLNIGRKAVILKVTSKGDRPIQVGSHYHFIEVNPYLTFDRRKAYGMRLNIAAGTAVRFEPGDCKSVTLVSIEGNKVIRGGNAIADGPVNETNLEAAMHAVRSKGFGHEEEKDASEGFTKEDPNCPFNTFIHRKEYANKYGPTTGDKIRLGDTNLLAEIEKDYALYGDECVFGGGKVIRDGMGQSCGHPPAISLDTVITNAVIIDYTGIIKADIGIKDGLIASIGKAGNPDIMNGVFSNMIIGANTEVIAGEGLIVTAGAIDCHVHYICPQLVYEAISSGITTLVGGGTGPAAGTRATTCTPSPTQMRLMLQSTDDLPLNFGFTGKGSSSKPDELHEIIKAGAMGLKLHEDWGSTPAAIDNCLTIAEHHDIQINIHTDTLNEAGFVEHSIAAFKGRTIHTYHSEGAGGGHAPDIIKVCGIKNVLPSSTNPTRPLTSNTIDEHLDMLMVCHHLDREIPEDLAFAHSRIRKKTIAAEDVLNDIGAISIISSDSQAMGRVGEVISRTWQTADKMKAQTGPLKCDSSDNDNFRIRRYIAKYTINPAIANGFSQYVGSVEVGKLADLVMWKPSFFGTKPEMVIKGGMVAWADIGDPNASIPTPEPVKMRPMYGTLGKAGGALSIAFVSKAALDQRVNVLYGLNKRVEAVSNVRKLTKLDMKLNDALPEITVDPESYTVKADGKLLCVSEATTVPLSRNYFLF",
  "experiment": "Inhibition of jack bean Urease assessed as ammonia production after 15 mins by indophenol method",
  "summary_of_the_method": "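Jack bean urease preincubated with test compound (0.5 mM, concentration as printed) in buffer containing 100 mM urea at 30 °C for 15 min, pH 6.8. Ammonia quantified by indophenol method (phenol/nitroprusside plus alkaline hypochlorite). Absorbance read at 630 nm after 50 min.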",
  "data": [
    {"smiles": "O=C1NC(=O)C(=CNc2ccccc2S)C(=O)N1", "values": [
      {"measurement": "IC50", "value": 52.6, "unit": "µM"}
    ]},
    {"smiles": "O=C1NC(=S)NC(=O)C1=CNc1cc(C(=O)O)ccc1Cl", "values": [
      {"measurement": "IC50", "value": 26.7, "unit": "µM"}
    ]},
    {"smiles": "O=C1NC(=S)NC(=O)C1=CNc1ccc([N+](=O)[O-])c(C(=O)O)c1", "values": [
      {"measurement": "IC50", "value": 39.8, "unit": "µM"}
    ]},
    {"smiles": "O=C1NC(=S)NC(=O)C1=CNc1cccc(C(=O)O)c1", "values": [
      {"measurement": "IC50", "value": 21.8, "unit": "µM"}
    ]},
    {"smiles": "O=C1NC(=S)NC(=O)C1=CNc1ccccc1C(=O)O", "values": [
      {"measurement": "IC50", "value": 13, "unit": "µM"}
    ]},
    {"smiles": "O=C1NC(=S)NC(=O)C1=CNc1ccc(I)cc1", "values": [
      {"measurement": "IC50", "value": 41.3, "unit": "µM"}
    ]},
    {"smiles": "O=C1NC(=S)NC(=O)C1=CNc1ccccc1C(F)(F)F", "values": [
      {"measurement": "IC50", "value": 65.3, "unit": "µM"}
    ]},
    {"smiles": "O=C1NC(=S)NC(=O)C1=CNc1ccccc1S", "values": [
      {"measurement": "IC50", "value": 15, "unit": "µM"}
    ]},
    {"smiles": "O=C1NC(=S)NC(=O)C1=CNc1ccc(C(F)(F)F)cc1", "values": [
      {"measurement": "IC50", "value": 136, "unit": "µM"}
    ]},
    {"smiles": "O=C1NC(=S)NC(=O)C1=CNc1cc([N+](=O)[O-])ccc1C(F)(F)F", "values": [
      {"measurement": "IC50", "value": 28.7, "unit": "µM"}
    ]},
    {"smiles": "O=C1NC(=S)NC(=O)C1=CNc1ccc(C(=O)O)c(O)c1", "values": [
      {"measurement": "IC50", "value": 32.3, "unit": "µM"}
    ]},
    {"smiles": "O=C1NC(=S)NC(=O)C1=CNc1cc([N+](=O)[O-])ccc1C(=O)O", "values": [
      {"measurement": "IC50", "value": 8.53, "unit": "µM"}
    ]},
    {"smiles": "O=C1NC(=S)NC(=O)C1=CNc1cc(C(=O)O)ccc1O", "values": [
      {"measurement": "IC50", "value": 18.9, "unit": "µM"}
    ]},
    {"smiles": "O=C1NC(=O)C(=CNc2ccc(C(=O)O)c(O)c2)C(=O)N1", "values": [
      {"measurement": "IC50", "value": 88.3, "unit": "µM"}
    ]},
    {"smiles": "O=C1NC(=S)NC(=O)C1=CNc1cccc(C(F)(F)F)c1", "values": [
      {"measurement": "IC50", "value": 24.6, "unit": "µM"}
    ]},
    {"smiles": "O=C1NC(=O)C(=CNc2ccc([N+](=O)[O-])c(C(=O)O)c2)C(=O)N1", "values": [
      {"measurement": "IC50", "value": 25.8, "unit": "µM"}
    ]},
    {"smiles": "O=C1NC(=S)NC(=O)C1=CNc1cc(Cl)cc(Cl)c1", "values": [
      {"measurement": "IC50", "value": 89.2, "unit": "µM"}
    ]},
    {"smiles": "O=C1NC(=S)NC(=O)C1=CNc1ccccc1O", "values": [
      {"measurement": "IC50", "value": 19.7, "unit": "µM"}
    ]},
    {"smiles": "O=C1NC(=S)NC(=O)C1=CNc1ccc(C(=O)O)cc1", "values": [
      {"measurement": "IC50", "value": 8.93, "unit": "µM"}
    ]}
  ]
}
